Measured values: article PMC3508427 (The British journal of nutrition, 2009)

Assays:
[1] = Plasma pharmacokinetics of total flavanones; type: in vivo, human; details: fruit or juice
Method in brief: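 Randomised cross-over in twenty volunteers on a flavonoid-avoidance diet, given single orange juice (300 g) or fruit portions. Drinking withheld 1·5 h and eating 4 h. Heparinised blood taken at 15, 30, 45 min and 1–48 h, centrifuged, and ascorbate added (final 1 mM). Plasma (pH 5·0) hydrolysed with β-glucuronidase and sulfatase for 2 h at 37°C. Total naringenin and hesperetin measured by C18 SPE and reversed-phase HPLC.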

[2] = type: in vivo, human; details: orange juice, n 129, linear model
Method in brief: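 Extended cohort of 129 subjects given a single 300 g orange juice dose. Urine collected as 24 h fractions: the day before, then for 48 h after, into bottles holding 1 g ascorbic acid. Volumes recorded. Urine (pH 5·0) hydrolysed with β-glucuronidase (10 000 units) and sulfatase (1000 units) for 2 h at 37°C, with galangin as internal standard. Measured by C18 SPE and HPLC, expressed as % of flavanone dose.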

[3] = cited from earlier work
[4] = cited from earlier work; remark: listed apart in the source

SMILES | time of major peak in plasma profile [1] | decrease in urinary excretion between the ages of 20 and 80 years [2] [%] | mean urinary yield [3] [%] | time to peak plasma concentration [4]
COc1ccc([C@@H]2CC(=O)c3c(O)cc(O)cc3O2)cc1O [hesperetin] | about 6 h | 4 |  | 
COc1ccc([C@@H]2CC(=O)c3c(O)cc(O[C@@H]4O[C@H](CO[C@@H]5O[C@@H](C)[C@H](O)[C@@H](O)[C@H]5O)[C@@H](O)[C@H](O)[C@H]4O)cc3O2)cc1O [hesperidin, 7-O-rutinoside of hesperetin] |  |  | > 8 | about 6 h
O=C1C[C@@H](c2ccc(O)cc2)Oc2cc(O)cc(O)c21 [naringenin] | about 6 h |  |  | 
C[C@@H]1O[C@@H](O[C@H]2[C@H](Oc3cc(O)c4c(c3)O[C@H](c3ccc(O)cc3)CC4=O)O[C@H](CO)[C@@H](O)[C@@H]2O)[C@H](O)[C@H](O)[C@H]1O [naringin] |  |  | > 8 | about 6 h
OC[C@H]1O[C@@H](Oc2cc3c(O)cc(O)cc3[o+]c2-c2ccc(O)cc2)[C@H](O)[C@@H](O)[C@@H]1O [pelargondin-3-glucoside] |  |  |  | about 1 h
C[C@@H]1O[C@@H](OC[C@H]2O[C@@H](Oc3c(-c4ccc(O)c(O)c4)oc4cc(O)cc(O)c4c3=O)[C@H](O)[C@@H](O)[C@@H]2O)[C@H](O)[C@H](O)[C@H]1O [rutin, quercetin rutinoside] |  |  |  | about 6 h
